Five molecules from ChEMBL document CHEMBL1157582, “Synthesis and uptake of fluorescence-labeled Combi-molecules by P-glycoprotein-proficient and -deficient uterine sarcoma cells MES-SA and MES-SA/DX5” (J Med Chem, 2010) can be followed below.

Data set [1] deals with MES-SA. As to the kind of experiment: Induction of DNA damage in human MES-SA cells assessed as increase in comet-tail length by alkaline comet assay. The data set is classed as functional, cell-based.
A short description of data set [2]: Antiproliferative activity against human MES-SA/Dx5 cells after 96 hrs by SRB assay. The data set is classed as functional, cell-based. To be noted: MES-SA/Dx5, 96 h. Summed up:
(§1)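 Cells plated at 5000/well, attached overnight, then exposed to a range of drug concentrations for 96 h. Fixed with trichloroacetic acid (1 h, 4 °C), stained with 0.4% sulforhodamine B (2 h, room temperature), dye dissolved in 10 mM Tris base pH 10.0, OD read at 492 nm. IC50 taken from sigmoidal dose-response fit. At least three independent experiments in triplicate. DMSO ≤0.1% (v/v).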

The nature of data set [3]: Antiproliferative activity against human MES-SA cells after 96 hrs by SRB assay. The data set is classed as functional, cell-based.
In data set [4] the test system is MES-SA/Dx5. As to the kind of experiment: Induction of DNA damage in human MES-SA/Dx5 cells assessed as increase in comet-tail length by alkaline comet assay. The data set is classed as functional, cell-based.
The subject of data set [5] is MDA-MB-468. As to the kind of experiment: Antiproliferative activity against human MDA-MB-468 cells after 96 hrs by SRB assay. It is filed as functional, cell-based. To be noted: MDA-MB-468, 96 h. Summed up: as §1
Data set [6] is described as follows: Stability in serum assessed as half life by UV spectrophotometry. It is filed as ADME, cell-free.
A short description of data set [7]: Cellular uptake in human MES-SA/Dx5 cells after 2 hrs by flow cytometry. It is filed as ADME, cell-based. To be noted: mes-sa/dx5, 2 h.
A short description of data set [8]: Cellular uptake in human MES-SA/Dx5 cells at 25 uM after 2 hrs by fluorescence microscopy. The data set is classed as ADME, cell-based. To be noted: mes-sa/dx5, 2 h. Summed up:
(§2)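 Cells plated at 70% confluence and left to adhere overnight. Treated with 0, 25 or 50 μM for 2 h, washed twice with PBS, then imaged live without fixation at 40× under fluorescence; blue aminoquinazoline and green dansylated species captured through separate filters.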

Data set [9] can be described thus: Cellular uptake in human MES-SA cells at 25 uM after 2 hrs by fluorescence microscopy. It is filed as ADME, cell-based. The method, boiled down: as §2
The nature of data set [10]: Cellular uptake in human MES-SA cells after 2 hrs by flow cytometry. It is filed as ADME, cell-based.
Data set [11] addresses Epidermal growth factor receptor (Homo sapiens, UniProt P00533). In words: Inhibition of EGFR.
For data set [12], the system named is MES-SA. As to the kind of experiment: Selectivity ratio of IC50 for human MES-SA cells to IC50 for human MES-SA/Dx5 cells. The data set is classed as functional.

Molecules are shown by their SMILES. The source made the active and inactive calls. No cut-off for these calls is given here.

Epidermal growth factor receptor, sequence (P00533 whole entry): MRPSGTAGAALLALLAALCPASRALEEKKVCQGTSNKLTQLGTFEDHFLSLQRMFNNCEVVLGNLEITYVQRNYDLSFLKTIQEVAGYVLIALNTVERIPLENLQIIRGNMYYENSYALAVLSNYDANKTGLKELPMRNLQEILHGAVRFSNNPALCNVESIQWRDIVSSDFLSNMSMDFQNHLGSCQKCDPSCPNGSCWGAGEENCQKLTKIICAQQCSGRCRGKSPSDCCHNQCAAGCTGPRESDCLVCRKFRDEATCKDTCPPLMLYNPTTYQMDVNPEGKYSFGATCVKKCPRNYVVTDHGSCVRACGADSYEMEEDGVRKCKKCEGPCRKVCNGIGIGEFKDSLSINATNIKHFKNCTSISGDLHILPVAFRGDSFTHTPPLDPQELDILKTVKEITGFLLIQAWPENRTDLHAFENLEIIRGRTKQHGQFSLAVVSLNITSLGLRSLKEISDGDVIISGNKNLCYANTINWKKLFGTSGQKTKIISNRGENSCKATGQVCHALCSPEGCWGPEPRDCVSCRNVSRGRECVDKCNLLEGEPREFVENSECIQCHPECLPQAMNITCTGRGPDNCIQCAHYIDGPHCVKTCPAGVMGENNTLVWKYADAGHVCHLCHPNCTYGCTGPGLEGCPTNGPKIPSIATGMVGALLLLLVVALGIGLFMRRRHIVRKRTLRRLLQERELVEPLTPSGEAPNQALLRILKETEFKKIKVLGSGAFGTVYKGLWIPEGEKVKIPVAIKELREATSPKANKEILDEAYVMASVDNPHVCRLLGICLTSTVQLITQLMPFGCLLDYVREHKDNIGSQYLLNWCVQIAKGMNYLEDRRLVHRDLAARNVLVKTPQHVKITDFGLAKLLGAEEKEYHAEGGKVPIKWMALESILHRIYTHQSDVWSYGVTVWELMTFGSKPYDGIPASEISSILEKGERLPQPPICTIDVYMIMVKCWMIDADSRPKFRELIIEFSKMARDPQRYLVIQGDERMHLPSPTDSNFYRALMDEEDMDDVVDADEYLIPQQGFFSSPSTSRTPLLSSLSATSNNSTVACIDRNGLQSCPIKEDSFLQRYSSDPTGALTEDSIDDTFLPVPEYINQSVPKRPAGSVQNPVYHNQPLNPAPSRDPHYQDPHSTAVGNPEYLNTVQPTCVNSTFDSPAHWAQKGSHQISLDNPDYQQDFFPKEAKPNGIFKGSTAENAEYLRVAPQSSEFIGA

On to `CN(CCN/N=N/c1ccc2ncnc(Nc3cccc(Cl)c3)c2c1)CCNS(=O)(=O)c1cccc2c(N(C)C)cccc12`, for which the outcome in data set [1] and in data set [4] was Active. Further, the concentration for half-maximal inhibition (IC50) in [2] was determined as 9.34 µM; in data set [3], 8.57 µM; in data set [5], 5.2 µM.

In the case of `CN(C)CCN/N=N/c1ccc2ncnc(Nc3cccc(Cl)c3)c2c1`, in [6], the half-life amounted to 108 min.

As to `CN(CCN=NNc1ccc2ncnc(Nc3cccc(Cl)c3)c2c1)CCNS(=O)(=O)c1cccc2c(N(C)C)cccc12`, the half-life in data set [6] was 21.7 min. For the same molecule, the Drug uptake entry in [7], in [8], in data set [9] and in [10] was “Active” throughout. In addition, the IC50 in data set [11] came to 0.6 µM.

As to `COc1cccc2c1C(=O)c1c(O)c3c(c(O)c1C2=O)C[C@@](O)(C(=O)CO)C[C@@H]3O[C@H]1C[C@H](N)[C@H](O)[C@H](C)O1` [DOXORUBICIN], the Drug uptake result in data set [9] and in data set [10] was “Active” each time. In addition, the result in data set [1] and in [4] was Active. Also, the IC50 in data set [2] came out at 3.1 µM.

`CN(C)c1cccc2c(S(=O)(=O)NCCN=NNc3ccc4ncnc(Nc5cccc(Cl)c5)c4c3)cccc12`: in data set [6], the half-life stood at 4.96 min. Further, the Drug uptake entry in data set [7], in [8], in data set [9] and in data set [10] was “Active” each time. Moreover, the “Ratio IC50” value in data set [12] amounted to 1.6. Also, the IC50 in data set [2] is 16.6 µM; in [3], 26.6 µM; in [11], 1.4 µM; in [5], 9.1 µM.
